In PMC10335114 (RSC Advances, 2023):

What was measured:
Type in all cases: biochemical
h-NTPDase1 = target: T1, h-NTPDase1 (Homo sapiens, UniProt P49961); test: h-NTPDase1 enzyme inhibition, malachite green assay; conditions: for inhibition at 100 µM: read-out: h-NTPDase1 % inhibition ± S.D
T1 sequence (P49961 1-510): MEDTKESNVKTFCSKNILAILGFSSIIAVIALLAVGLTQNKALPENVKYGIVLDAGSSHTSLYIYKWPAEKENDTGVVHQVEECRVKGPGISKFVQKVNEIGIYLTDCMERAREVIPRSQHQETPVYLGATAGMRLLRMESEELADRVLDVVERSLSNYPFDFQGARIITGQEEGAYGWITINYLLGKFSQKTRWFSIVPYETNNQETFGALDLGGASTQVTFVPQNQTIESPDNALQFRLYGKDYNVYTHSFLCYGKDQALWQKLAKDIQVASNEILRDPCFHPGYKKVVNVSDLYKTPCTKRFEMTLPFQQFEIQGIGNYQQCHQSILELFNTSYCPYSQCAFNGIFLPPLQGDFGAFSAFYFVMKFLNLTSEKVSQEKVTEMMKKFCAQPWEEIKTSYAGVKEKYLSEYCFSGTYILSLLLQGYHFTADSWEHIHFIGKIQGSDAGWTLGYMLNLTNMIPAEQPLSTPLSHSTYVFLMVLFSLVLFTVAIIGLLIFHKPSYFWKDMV
Outline: (§1)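 Malachite green assay in 50 mM Tris-HCl, 5 mM CaCl2, pH 7.4. Test compound at 100 μM, in triplicate, incubated 10 min with enzyme: h-NTPDase1 12 ng, h-NTPDase2 37 ng, h-NTPDase3 43 ng, h-NTPDase8 63 ng. Plate read at 630 nm, then substrate (100 μM) added and incubated 15 min at 37 °C. Malachite green reagent added and reading taken up to 6 min.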

h-NTPDase2 = target: T2, h-NTPDase2 (Homo sapiens, UniProt Q9Y5L3); test: h-NTPDase2 enzyme inhibition, malachite green assay; conditions: for inhibition at 100 µM: read-out: h-NTPDase2 % inhibition ± S.D; for h-NTPDase2 IC50 ± SEM: triplicate, determined for compounds with over 50% inhibition at 100 μM
T2 sequence (Q9Y5L3 1-495): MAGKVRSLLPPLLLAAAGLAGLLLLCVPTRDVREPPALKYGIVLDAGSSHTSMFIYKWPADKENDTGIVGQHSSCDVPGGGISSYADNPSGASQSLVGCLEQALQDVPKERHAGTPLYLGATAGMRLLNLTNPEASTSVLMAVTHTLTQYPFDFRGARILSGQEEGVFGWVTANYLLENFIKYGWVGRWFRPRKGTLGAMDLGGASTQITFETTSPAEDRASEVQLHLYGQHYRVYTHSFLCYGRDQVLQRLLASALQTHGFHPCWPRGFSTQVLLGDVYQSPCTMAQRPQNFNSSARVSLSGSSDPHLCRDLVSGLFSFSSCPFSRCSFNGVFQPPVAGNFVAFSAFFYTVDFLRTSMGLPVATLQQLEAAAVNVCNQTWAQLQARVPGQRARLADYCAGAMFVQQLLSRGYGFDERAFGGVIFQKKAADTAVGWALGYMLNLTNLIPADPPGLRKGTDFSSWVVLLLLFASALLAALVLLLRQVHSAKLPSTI
Outline: as §1

h-NTPDase3 = target: T3, h-NTPDase3 (Homo sapiens, UniProt O75355); test: h-NTPDase3 enzyme inhibition, malachite green assay
T3 sequence (O75355 1-529): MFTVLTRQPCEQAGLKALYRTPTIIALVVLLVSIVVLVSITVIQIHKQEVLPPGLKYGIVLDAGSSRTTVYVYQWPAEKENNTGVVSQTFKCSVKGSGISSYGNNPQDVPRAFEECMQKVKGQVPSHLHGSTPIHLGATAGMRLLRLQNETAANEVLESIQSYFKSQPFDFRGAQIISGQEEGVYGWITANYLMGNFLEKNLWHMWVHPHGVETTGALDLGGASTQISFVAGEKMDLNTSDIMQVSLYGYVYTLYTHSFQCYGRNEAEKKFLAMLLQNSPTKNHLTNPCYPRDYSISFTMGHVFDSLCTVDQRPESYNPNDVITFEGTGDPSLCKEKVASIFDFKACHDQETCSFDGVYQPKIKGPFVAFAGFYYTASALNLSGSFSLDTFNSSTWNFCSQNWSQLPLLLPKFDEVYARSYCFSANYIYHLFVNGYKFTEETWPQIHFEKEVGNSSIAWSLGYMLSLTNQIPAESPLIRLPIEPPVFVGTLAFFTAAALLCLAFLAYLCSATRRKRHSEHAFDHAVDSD
Outline: as §1

h-NTPDase8 = target: T4, h-NTPDase8 (Homo sapiens, UniProt Q5MY95); test: h-NTPDase8 enzyme inhibition, malachite green assay; conditions: for inhibition at 100 µM: read-out: h-NTPDase8 % inhibition ± S.D
T4 sequence (Q5MY95 1-495): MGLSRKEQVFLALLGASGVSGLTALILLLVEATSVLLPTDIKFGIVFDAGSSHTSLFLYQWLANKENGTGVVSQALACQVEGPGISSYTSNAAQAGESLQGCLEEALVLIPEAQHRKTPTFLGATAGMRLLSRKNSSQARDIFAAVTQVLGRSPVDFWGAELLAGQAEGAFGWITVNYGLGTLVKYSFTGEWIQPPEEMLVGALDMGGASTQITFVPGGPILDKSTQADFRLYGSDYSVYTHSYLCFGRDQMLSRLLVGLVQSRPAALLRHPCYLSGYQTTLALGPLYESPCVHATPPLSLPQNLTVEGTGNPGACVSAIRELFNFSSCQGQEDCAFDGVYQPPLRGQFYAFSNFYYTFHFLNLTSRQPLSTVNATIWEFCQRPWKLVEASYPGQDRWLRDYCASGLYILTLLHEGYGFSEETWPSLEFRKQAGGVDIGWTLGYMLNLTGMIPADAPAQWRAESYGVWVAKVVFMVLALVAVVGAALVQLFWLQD
Outline: as §1

Row | SMILES | inhibition at 100 µM (h-NTPDase1) [%] | inhibition at 100 µM (h-NTPDase2) [%] | inhibition at 100 µM (h-NTPDase3; read-out: h-NTPDase3 % inhibition ± S.D) [%] | IC50 (h-NTPDase8) [nM] | IC50 (h-NTPDase1) [nM] | IC50 (h-NTPDase2) [nM] | h-NTPDase2 IC50 ± SEM (h-NTPDase2) | IC50 (h-NTPDase3) [nM] | inhibition at 100 µM (h-NTPDase8) [%]
1 | COc1ccc(NC(=O)c2cccc(S(=O)(=O)N3CCOCC3)c2)cc1 [3f, N-(4-methoxyphenyl)-3-(morpholinosulfonyl)benzamide] |  |  |  |  | > 100000 | 270 ± 80 | sub-micromolar | 6710 ± 40 | 29 ± 4.5
2 | COc1ccc(NC(=O)c2cc(S(=O)(=O)NCc3ccccc3)ccc2Cl)cc1 [3j, 5-(N-benzylsulfamoyl)-2-chloro-N-(4-methoxyphenyl)benzamide] | 37 ± 1.3 |  |  |  |  | 290 ± 70 | sub-micromolar | 3160 ± 120 | 36 ± 1.7
3 | Cc1ccc(C(=O)Nc2ccc(S(=O)(=O)O)c3cc(S(=O)(=O)O)cc(S(=O)(=O)O)c23)cc1NC(=O)c1cccc(NC(=O)Nc2cccc(C(=O)Nc3cc(C(=O)Nc4ccc(S(=O)(=O)O)c5cc(S(=O)(=O)O)cc(S(=O)(=O)O)c45)ccc3C)c2)c1 [Suramin, reference compound] |  |  |  | 101000 ± 2340 |  |  |  |  | 

Second part, the molecule after the results:

Row | inhibition at 100 µM (h-NTPDase1) [%] | inhibition at 100 µM (h-NTPDase2) [%] | inhibition at 100 µM (h-NTPDase3; read-out: h-NTPDase3 % inhibition ± S.D) [%] | IC50 (h-NTPDase8) [nM] | IC50 (h-NTPDase1) [nM] | IC50 (h-NTPDase2) [nM] | h-NTPDase2 IC50 ± SEM (h-NTPDase2) | IC50 (h-NTPDase3) [nM] | inhibition at 100 µM (h-NTPDase8) [%] | SMILES
4 | 3 ± 1.2 | 19 ± 0.9 | 41 ± 1.4 | 280 ± 70 |  |  |  |  |  | O=C(O)c1cc(S(=O)(=O)NC2CC2)ccc1Cl [2d, 2-chloro-5-(N-cyclopropylsulfamoyl)benzoic acid]
5 |  | 43 ± 1.4 |  |  | 2880 ± 130 |  |  | 720 ± 110 | 32 ± 3.5 | O=C(c1cc(S(=O)(=O)Nc2ccc(Br)cc2)ccc1Cl)N1CCOCC1 [3i, N-(4-bromophenyl)-4-chloro-3-(morpholine-4-carbonyl)benzenesulfonamide]
6 | 36 ± 2.4 |  |  | 2460 ± 90 |  | 130 ± 10 | sub-micromolar | 200 ± 70 |  | O=C(NC1CC1)c1cc(S(=O)(=O)NC2CC2)ccc1Cl [4d, 2-chloro-N-cyclopropyl-5-(N-cyclopropylsulfamoyl)benzamide]
